From PubChem
MC4R ag barr: agonists of human melanocortin 4 receptor (MC4R) beta-arrestin; U2OS MC4R beta-arrestin complementation, luminescence; percent of melanotan II response, DMSO zero; 360,000 compounds, 0.98% hits; P32245; activation, % at 8.9 µM;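 active = activation above a per-plate cutoff, the mean activation of sample wells on that plate plus 3 SD, cut at about 8% in these data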
ABHD5-PLIN5 inh: blocks binding of human ABHD5 to perilipin-5. Q00G26+Q8WTS1. Split G. princeps luciferase complementation, luminescence, 4 h. inhibition, % at 4 µM. 360,000 compounds, 0.78% hits. AID 602281;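 active = inhibition above the mean inhibition across every tested compound plus 3 SD, cut at about 22% in these data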;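 also: 0% = DMSO only wells and the 100% control is not disclosed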
MC4R antagonist: antagonists of human melanocortin 4 receptor (MC4R); AID 540295; MC4R-expressing cells, MTII-stimulated cAMP, LANCE TR-FRET; inhibition, % at 6.5 µM; P32245; 360,000 compounds, 0.48% hits;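 active = inhibition above its plate's cutoff, the mean of tested wells on that plate plus 3 SD, cut at about 29% in these data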;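 also: 0% = Melanotan II alone and 100% = Melanotan II plus saturating MCL0020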
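Material: U2OS-MC4R stable cell line | Reagent: Melanotan II challenge after compound preincubation | Doses: One concentration, 6.5 µM nominal | Incubation: 30-min compound preincubation, 1-h Melanotan II challenge, 1-h detection, room temperature | Signal: TR-FRET cAMP assay | Replicates: One well per compound, no replicates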
PfG6PD inh: PfG6PD (Plasmodium falciparum) enzyme inhibition; 350,000 compounds, 0.78% hits; PfGluPho enzyme, NADPH resazurin-diaphorase fluorescence; inhibition, % at 20 µM;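 active = inhibition reaching at least a set limit at 20 µM in the primary screen, cut at about 59% in these data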;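 also: 0% = DMSO wells with substrate and 100% = DMSO wells lacking glucose-6-phosphate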
Beta2AR agonist: activates human beta-2 adrenergic receptor causing internalization. Am2.2-beta2AR cells, FAP receptor internalization, flow cytometry. P07550. response, % (concentration not given with the values). 340,000 compounds, 0.43% hits;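 active = response above a set limit, near 3 SD of response in nonfluorescent compounds, cut at about 42% in these data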
Target sequence (P07550 whole entry, looked up): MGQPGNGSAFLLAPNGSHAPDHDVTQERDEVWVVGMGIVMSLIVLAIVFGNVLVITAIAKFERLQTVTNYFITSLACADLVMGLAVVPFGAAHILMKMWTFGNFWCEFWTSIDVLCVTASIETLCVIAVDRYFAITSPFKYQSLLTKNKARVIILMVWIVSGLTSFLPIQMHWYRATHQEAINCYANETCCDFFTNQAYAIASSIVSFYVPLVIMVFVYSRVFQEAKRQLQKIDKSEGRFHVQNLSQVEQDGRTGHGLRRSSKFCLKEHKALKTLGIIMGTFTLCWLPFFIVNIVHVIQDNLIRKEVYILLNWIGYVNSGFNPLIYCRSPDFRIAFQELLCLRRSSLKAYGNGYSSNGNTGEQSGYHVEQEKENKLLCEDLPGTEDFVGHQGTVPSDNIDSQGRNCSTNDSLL
Beta2AR ag CP1: agonists of human beta-2 adrenergic receptor. Am2.2-beta2AR cells, FAP surface receptor, flow cytometry; stronger effect = lower value. 1,100 compounds, 25% hits. percent response (surface receptor), % at 10 µM. shares compounds with Beta2AR agonist;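 active = surface receptor percent response at or below 58%, roughly 3 SD from nonfluorescent compounds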
FAP fluor counter: counter-screen for beta-2AR agonists: fluorescence in Am2.2 cells. shares compounds with Beta2AR agonist. FAP fluorogen flow cytometry, fluorescence counterscreen; stronger effect = lower value. calls only at 10 µM. 1,100 tested, under 10 active;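 active = percent response below a set limit in fluorescence channel 1 and below 50% in channel 8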
* marks the source's active call; other numbers are inactive results; i = inactive; . = no result shown; ! = not active in a repeat. This is a sample that favours compounds with a hit; in the whole collection about 3% have one here.

SMILES	MC4R ag barr	ABHD5-PLIN5 inh	MC4R antagonist	PfG6PD inh	Beta2AR agonist	Beta2AR ag CP1	FAP fluor counter
O=C(c1cc(COc2ccc(F)cc2Cl)on1)N1CC2C[C@@H]3CC1C[C@H](C2)C3	2	-7	-2	7	87*	23*	i
O=C1CC(C(=O)Nc2ccc(C(=O)N3CCOCC3)cc2)C2(CCCCC2)O1 (centres undefined)	1	2	2	-9	52*	136	i
NC(=O)CC(NC(=O)c1ccc(Br)cc1)c1ccc(N2CCN(c3ccccn3)CC2)c([N+](=O)[O-])c1 (centres undefined)	-2	-4	0	-1	98*	14*	i
CCC(=O)OCc1cc2cccc(C)c2[nH]c1=O	0	5	7	-8	5	.	.
Cc1cccc2sc(NC(=O)CN(C)S(=O)(=O)c3ccc(Br)s3)nc12	1	-5	-2	2	51*	109	i
Cc1nc2oc3c(=O)[nH]cnc3c2c2c1COC(C)(C)C2	-2	2	-10	14	-4	99	i
CN(CC(=O)N1CCN(c2ccccn2)CC1)S(=O)(=O)c1ccc(Br)cc1	0	3	2	-19	107*	27*	i
CN(C(=O)c1ccc(NC(=O)Cc2cccc(NC(=O)C3CCN(C(=O)C4CC4)CC3)c2)cc1)C1CC1	-1	2	15	-26	-6	117	i
Cc1ccc(N(Cc2ccccc2)C(=O)CN2C(=O)NC3(CCCC3)C2=O)cc1	-3	0	4	8	-1	.	.
Cc1ccc(Cl)cc1NS(=O)(=O)N1CCOCC1	2	5	2	0	5	.	.
CCOC(=O)[C@H]1[C@H]2COc3ccc(OC)cc3[C@@H]2N2C(=O)c3cc(F)c(F)cc3NC(=O)[C@@]12C	-1	7	7	-5	-5	.	.
CN(C)C(CNC(=O)c1ccc(NC(=O)CC#N)cc1)c1ccccc1 (centres undefined)	-1	6	-3	-4	47*	97	i
O=S(=O)(/N=C(/c1ccccc1)N1CCOCC1)c1ccc(F)cc1F	-1	6	6	-3	-3	.	.
O=C1CSCc2nc3ccccc3n21	1	-2	4	-2	0	.	.
CC(C)(C)OC(=O)N1CC2(CCCCC2)CC1Cc1ccc(C(F)(F)F)cc1 (centres undefined)	1	-9	22	9	.	100	i
O=C1C=C(NC2CCCC2)CC(c2ccccc2)C1 (centres undefined)	-2	-4	-4	-13	2	117	i
CCc1ccc(C(=O)Nc2ccc(S(=O)(=O)Nc3nc(C)cc(C)n3)cc2)o1	1	14	-5	-4	54*	105	i
CC(=O)Nc1cc(S(=O)(=O)Nc2ccccc2)c(C)cc1C	0	7	12	-13	47*	115	i
C=CCn1c(SCc2ccccc2Cl)nnc1-c1sc2nc(C)cc(C)c2c1N	0	-4	8	13	110*	17*	i
CC(C)(C)NC(=O)C(c1ccc(F)cc1)N(Cc1ccccc1Cl)C(=O)c1ccn[nH]1 (centres undefined)	-4	6	1	-1	-4	98	i
CC1CCCCN1CCNC(=O)C1CCCN(S(=O)(=O)c2cccc3nsnc23)C1 (centres undefined)	-1	4	0	15	7	.	.
NS(=O)(=O)c1cccc(NC(=O)c2cccc(N3C(=O)c4ccccc4C3=O)c2)c1	-2	-5	19	-3	-7	108	i
CCC(NC(=O)c1cc(COc2cncc(Cl)c2)on1)c1ccc(C)cc1 (centres undefined)	-3	3	-2	1	-1	88	i
COc1ccccc1N1CCN(C(=O)CN(C)S(=O)(=O)c2cc(C)ccc2OC)CC1	0	3	3	-8	1	139	i
O=[N+]([O-])c1ccc2nc(CCCc3nc4ccc([N+](=O)[O-])cc4[nH]3)[nH]c2c1	-2	0	6	3	54*	121	i
SMILES	MC4R ag barr	ABHD5-PLIN5 inh	MC4R antagonist	PfG6PD inh	Beta2AR agonist	Beta2AR ag CP1	FAP fluor counter
COCCNc1nc(Nc2ccc(C#N)cc2)c2sccc2n1	2	1	-1	.	.	.	.
O=c1[nH]c2ccccc2cc1CN(Cc1cccnc1)S(=O)(=O)c1ccc([N+](=O)[O-])cc1	-3	1	5	11	-18	151	i
CC1CN(CCOc2ccccc2C(C)C)CC(C)O1 (centres undefined)	0	2	-1	0	7	.	.
CCSc1nc(C2CC2)cc(-c2ccco2)c1C#N	-1	-3	3	4	1	.	.
COc1cc(/C=C2/C(=O)NN(c3cccc(F)c3)C2=O)ccc1OC(=O)c1ccco1	1	-4	1	-12	47*	114	i
CCN(CC)c1ccc(NC(=O)c2cc(OC)cc(OC)c2)c(C)c1	-4	-1	-24	37	55*	78	i
Cc1cc(C)nc(SCC(=O)NC(=O)c2ccccc2O)n1	-1	-4	7	10	1	.	.
COc1ccc(-c2csc(NC(=O)CSc3nnnn3C)n2)cc1OC	-3	14	-5	8	3	.	.
Cc1ccc(N2CC(C(=O)O)CC2=O)cc1 (centres undefined)	0	7	1	-1	-3	.	.
O=c1[nH]c2ccccc2cc1CN(Cc1cccnc1)S(=O)(=O)c1ccc(Cl)cc1	-1	4	2	20	-9	153	i
Oc1c(CN2CCOCC2)cc(COCc2ccccc2)c2cccnc12	-1	12	-3	-27	-2	92	i
Cc1cc(Cl)c2oc(C(=O)N3CCN(c4ccncc4)CC3)c(C)c2c1	2	16	1	4	65*	65	i
CC1CCCN(c2ccc([N+](=O)[O-])cc2C(=O)c2ccccc2)C1 (centres undefined)	-2	4	-23	16	42*	49*	i
O=C1/C(=C\c2ccc([N+](=O)[O-])cc2)CCc2ccccc21	0	9	11	14	5	.	.
CCN(CC)S(=O)(=O)c1ccc(N2CCCC2)c(NC(=O)C2=NN(c3ccccc3)C(=O)CC2)c1	-2	-11	4	7	47*	99	i
O[C@@H](CNC[C@H](O)c1ccccc1)c1ccccc1	-1	5	6	15	-10	111	i
CC1CN(C(=O)c2cccc(S(=O)(=O)N3CCN(c4ccccc4)CC3)c2)CC(C)O1 (centres undefined)	-4	1	-6	-4	-2	.	.
Cc1cc(OCc2cc(C(=O)NCCN3CCCCC3CO)no2)cc(C)c1Cl (centres undefined)	-3	12	-2	15	16	.	.
O=Cc1ccc(O)c2ncccc12	-1	-3	-3	34	9	98	i
O=C1CN(S(=O)(=O)c2cccc(Cl)c2Cl)c2ccccc2N1	3	-3	0	22	46*	26*	i
